# Screening results: PubChem BioAssay, The Scripps Research Institute Molecular Screening Center
# M5 antag – CHRM5 antagonism in calcium assay; CHO-hM5 cells, Fluo-8 calcium fluorescence, ACh EC80; inhibition, % at 3 µM; AID 624040; 360,000 tested, 0.59% active; P08912;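 active = inhibition above a per-plate cutoff, the mean of that plate's test compounds plus 3 SD, cut at about 27% in these data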
# Target sequence (P08912 whole entry, looked up): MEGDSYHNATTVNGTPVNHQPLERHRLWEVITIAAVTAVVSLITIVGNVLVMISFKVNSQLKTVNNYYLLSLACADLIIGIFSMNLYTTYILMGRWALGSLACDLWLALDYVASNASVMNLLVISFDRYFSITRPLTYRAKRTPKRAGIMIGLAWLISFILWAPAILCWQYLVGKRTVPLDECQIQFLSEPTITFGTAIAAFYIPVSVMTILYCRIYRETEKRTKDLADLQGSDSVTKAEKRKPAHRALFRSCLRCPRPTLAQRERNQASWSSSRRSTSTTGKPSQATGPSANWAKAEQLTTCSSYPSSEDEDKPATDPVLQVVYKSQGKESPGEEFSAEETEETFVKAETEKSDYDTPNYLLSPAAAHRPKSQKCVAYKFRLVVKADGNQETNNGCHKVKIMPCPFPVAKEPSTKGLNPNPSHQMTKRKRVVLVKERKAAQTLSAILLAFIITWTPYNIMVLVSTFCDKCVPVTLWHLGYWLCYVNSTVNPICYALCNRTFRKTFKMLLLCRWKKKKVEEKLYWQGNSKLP
# M4 antag – CHRM4 antagonism in calcium assay; P08173; CHO-hM4 cells, ACh EC80, Fluo-8 calcium fluorescence; inhibition, % at 3 µM; 360,000 tested, 0.73% active; AID 624125;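 active = inhibition above its plate's cutoff, the mean inhibition of sample wells plus 3 SD, cut at about 27% in these data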
# CHRM4 agonist – agonists of human muscarinic M4 receptor (CHRM4) | CHO-K1 hM4/Gqi5, Fluo-8 calcium fluorescence; vehicle 0%, full acetylcholine response 100% | activation, % at 3 µM | 360,000 tested, 0.14% active;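 active = activation above the run mean over all test wells plus 3 SD, cut at about 32% in these data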;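 note: peak over basal fluorescence ratio per well then scaled between controls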
# CHRM5 PAM – CHRM5 positive allosteric modulation; activation, % at 3 µM; CHO-K1 hM5, Fluo-8 calcium, ACh EC20 PAM; 0% = ACh EC20, 100% = ACh EC100; 360,000 tested, 0.3% active; P08912;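 active = activation above the run cutoff, the mean activation of all test compounds plus 3 SD, cut at about 18% in these data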
#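 Assay system – human M5 receptor in CHO-K1 cells · Read-out – % activation, ACh-normalized · Technique – Fluo-8 calcium fluorescence · Dosing – single-point, 3 µM nominal · Incubation – Fluo-8 loading 80 min at 37 °C plus 30 min room temperature · Repeats – singlicate, one well per test compound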
# CHRM4 PAM – positive allosteric modulators of human muscarinic M4 receptor. P08173. CHO-K1 hM4/Gqi5, Fluo-8 calcium fluorescence, ACh EC20; 0% = ACh EC20, 100% = maximal ACh. activation, % at 3 µM. 360,000 tested, 0.4% active;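 active = activation above its plate's cutoff, the mean activation of sample wells plus 3 SD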
# M5 ag – agonists of human muscarinic M5 receptor (CHRM5); CHO-K1 hM5 cells, Fluo-8 calcium fluorescence; 0% DMSO wells, 100% maximal acetylcholine response; P08912; 360,000 tested, 0.19% active; activation, % at 3 µM; AID 624037;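 active = activation above the run's mean over test compounds plus 3 SD, cut at about 23% in these data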;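 note: signal is peak over basal fluorescence ratio across the kinetic read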
# Numbers stand for hits; 0 = inactive. Rows were chosen to be rich in hits. Some 1.9% of all compounds tested hit in one or more screens of this group.
SMILES,M5 antag,M4 antag,CHRM4 agonist,CHRM5 PAM,CHRM4 PAM,M5 ag
CSc1ccc(CCNC(=O)CN2C(=O)c3cccnc3Oc3ccc(C)cc32)cc1,0,33,0,0,0,0
COc1ccc(C2C(C#N)=C(N)Oc3cc(O)ccc32)cc1C (stereo unspecified),0,0,0,0,0,24
Cc1ccccc1CSc1nnc(-c2ccncc2)o1,0,0,0,0,0,0
Cc1ccc(N2C(=O)c3ccccc3NC2c2ccccc2O)cc1 (stereo unspecified),0,45,0,0,0,0
CC(C)n1nc(C(=O)NNC(=O)c2ccncc2)c2ccccc2c1=O,0,0,0,0,23,0
Cc1cc(Cl)ccc1NC(=O)C1CCN(S(C)(=O)=O)CC1,0,0,0,0,0,0
CCCNC(=O)c1nnsc1S(=O)(=O)c1ccc(Cl)cc1,0,65,0,0,0,0
Clc1ccc(-n2c(SC/C=C/c3ccccc3)nnc2-c2cccnc2)cc1,0,0,0,0,0,0
COc1ccc(C(=O)Nc2ccccc2C(=O)N2CCOCC2)cc1OC,0,0,0,0,0,0
Cc1ccc2c(Cl)cc(Cl)c(OCC(=O)NC3CCS(=O)(=O)C3)c2n1 (stereo unspecified),0,0,0,0,0,0
CC(C)Cc1nnc(NC(=O)CCC(=O)NC2CC2)s1,0,0,0,0,0,0
CC1CCN(C(=O)COC(=O)C2CCN(S(=O)(=O)c3ccc(Cl)c(C(F)(F)F)c3)CC2)CC1,0,0,0,0,0,0
O=C(Nc1ccc(Cl)c(Cl)c1)c1ccccc1,0,0,0,0,0,0
O=C(NN=Cc1c(O)ccc2ccccc12)c1ccncc1,0,0,0,0,0,46
CCCn1c(=O)c(C(=O)NCCc2ccc(Cl)cc2)c(O)c2ccccc21,0,0,0,0,0,0
Nc1cccc(N2C(=O)c3cccc4c(N)ccc(c34)C2=O)c1,0,0,39,0,0,0
O=C(COC(=O)c1cc(Br)ccc1O)Nc1cc(S(=O)(=O)N2CCCC2)ccc1Cl,0,0,0,0,0,0
Cc1ccc(CN2CCNC(=O)C2CC(=O)N(C)C(C2CC2)C2CC2)o1 (stereo unspecified),0,0,0,0,0,0
N#Cc1ccc(/C=C/C(=O)c2ccc3c(c2)OCO3)cc1,0,0,0,0,17,0
O=C(CCn1ccc2cc(S(=O)(=O)N3CCCC3)ccc21)NCCc1ccccc1,29,0,0,26,0,0
COc1ccc(Cc2nnc(NC(=O)CSc3ccccc3)s2)cc1,0,0,0,0,0,0
COc1ccc(/C=C/C(=O)OCC(=O)Nc2cccc(C(C)=O)c2)cc1,0,0,0,0,0,0
Cc1nc2ccc(S(=O)(=O)N(C)CC(=O)NCCc3ccccc3)cc2s1,0,0,0,0,0,0
CCOC(=O)C1(Cc2ccccc2)CCN(Cc2cn(CC(=O)OC)c3ccccc23)CC1,0,0,0,0,20,0
CC(C)NC(=O)C1(C)CN(S(C)(=O)=O)CC(=O)N1C1CCN(Cc2ccccc2)CC1 (stereo unspecified),0,0,0,0,0,0
SMILES,M5 antag,M4 antag,CHRM4 agonist,CHRM5 PAM,CHRM4 PAM,M5 ag
O=C(NC(Nc1nc2ccc([N+](=O)[O-])cc2s1)(C(F)(F)F)C(F)(F)F)c1cccnc1,0,0,0,0,0,0
COc1ccc(NC(=O)COc2ccc(/C=N/O)cc2OC)cc1,0,0,0,0,0,0
CC(=O)NC12CC3CC(C1)CC(C(=O)Nc1nc4ccc(S(C)(=O)=O)cc4s1)(C3)C2,0,0,0,0,0,0
O=C(CN1C(=O)NC2(CCCCCC2)C1=O)Nc1ccc(OC(F)(F)F)cc1,0,0,0,0,0,0
Cc1ccc(C(=O)NC(NC(=S)Nc2ccc(S(N)(=O)=O)cc2)C(Cl)(Cl)Cl)cc1 (stereo unspecified),0,0,0,0,0,0
O=C(Oc1ccc(Br)cc1C(=S)N1CCCC1)c1ccccc1F,0,0,0,0,0,0
O=C(OCC(=O)N1CCN(c2ccccc2)CC1)c1ncc(Cl)c(Cl)c1Cl,0,0,0,0,0,0
